Results from ChEMBL document CHEMBL1158477, “Synthesis, in vivo evaluation, and molecular modeling studies of new pyrazolo[5,1-c][1,2,4]benzotriazine 5-oxide derivatives. Identification of a bifunctional hydrogen bond area related to the inverse agonism” (J Med Chem, 2009).
Calls of active or inactive are those of the source. The calls are words filed in the database; no cut-off is given here.

Columns and labels:
[1] = Displacement of [3H]flumazenil from GABAA/Benzodiazepine receptor in bovine brain; set-up: species or system Bos taurus
Summary of the method: (§1)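 Bovine brain membranes; displacement of specific [3H]flumazenil (Ro15-1788) binding. Percent inhibition measured at 10 μM; Ki determined only when inhibition at that concentration exceeded 80%. Ki given as mean ± SEM of five determinations.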

Bos taurus = species on record: Bos taurus; assay: Displacement of [3H]flumazenil from GABAA/Benzodiazepine receptor in bovine brain at 10 uM; summary of the method: as §1
Mus musculus [2] = assay: Anxiolytic activity in CD1 albino mouse at 3 mg/kg, po after 30 mins by light/dark box test; type: functional, organism-based; set-up: dose 3 mg/kg
Summary of the method: (§2)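 Male CD-1 mice (22-24 g) given test substance po in 1% CMC (10 mL/kg), tested 30 min later in a light/dark box. Transfers between compartments and time spent in the illuminated side were measured. Values are mean ± SEM of 15-20 mice; compared with controls.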

Mus musculus [3] = assay: Anticonvulsant activity against pentylenetetrazole-induced shock in CD1 albino mouse assessed as shock latency at 10 mg/kg, po preincubated for 30 mins before pentylenetetrazole challenge measured for 30 mins (RVb=253.1 +/- 13 seconds); type: functional
Mus musculus [4] = assay: Anxiolytic activity in CD1 albino mouse at 10 mg/kg, po after 30 mins by light/dark box test; type: functional, organism-based; set-up: dose 10 mg/kg; summary of the method: as §2
Mus musculus [5] = assay: Effect on spontaneous motility in CD1 albino mouse assessed as number of movement on plane board at 10 mg/kg, po after 30 mins by hole-board test; type: functional
Summary of the method: (§3)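 Hole-board test in male CD-1 mice: animals placed singly on the board and allowed to explore panel and holes. Test run 30 min after po dosing in 1% CMC (10 mL/kg). Hole entries (curiosity) and plane movements (spontaneous motility) counted; 10 mice per group, compared with CMC controls.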

Mus musculus [6] = assay: Effect on learning and memory process in CD1 albino mouse assessed as improvement in retention latency at 3 mg/kg, po after 24 hrs by passive avoidance test; type: functional, organism-based; set-up: dose 3 mg/kg
Summary of the method: (§4)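 Step-through passive avoidance in a two-compartment box (lit and dark compartments joined by a guillotine door). Male CD-1 mice dosed po (1% CMC) 30 min before training; retention tested 24 h later. Training and retention latencies recorded; mean ± SEM of 15-20 mice versus controls.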

Mus musculus [7] = assay: Effect on explorative capacity in CD1 albino mouse assessed as curiosity-related number of head plugging activity on hole at 3 mg/kg, po after 30 mins by hole-board test; type: functional; summary of the method: as §3
Mus musculus [8] = assay: Anticonvulsant activity against pentylenetetrazole-induced convulsions in CD1 albino mouse assessed as convulsion latency at 10 mg/kg, po preincubated for 30 mins before pentylenetetrazole challenge measured for 30 mins (RVb=599 +/- 37.6 seconds); type: functional
Mus musculus [9] = assay: Anticonvulsant activity against pentylenetetrazole-induced convulsions in CD1 albino mouse assessed as convulsion latency at 3 mg/kg, po preincubated for 30 mins before pentylenetetrazole challenge measured for 30 mins (RVb=599 +/- 37.6 seconds); type: functional
Mus musculus [10] = assay: Effect on learning and memory process in CD1 albino mouse assessed as improvement in retention latency at 10 mg/kg, po after 24 hrs by passive avoidance test; type: functional, organism-based; set-up: dose 10 mg/kg; summary of the method: as §4
Mus musculus [11] = assay: Anticonvulsant activity against pentylenetetrazole-induced shock in CD1 albino mouse assessed as shock latency at 3 mg/kg, po preincubated for 30 mins before pentylenetetrazole challenge measured for 30 mins (RVb=253.1 +/- 13 seconds); type: functional
Mus musculus [12] = assay: Effect on motor coordination in CD1 albino mouse assessed as number of falls form rotarod at 10 mg/kg, po […] measured for 30 seconds after 30 mins of dosing by rotarod test; type: functional
Summary of the method: (§5)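 Rota-rod in male CD-1 mice with a pretest. Test substance given po in 1% CMC; falls from the rotating rod counted over 30 s, assessed 30 min after treatment.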

Mus musculus [13] = assay: Effect on explorative capacity in CD1 albino mouse assessed as curiosity-related number of head plugging activity on hole at 10 mg/kg, po after 30 mins by hole-board test; type: functional; summary of the method: as §3
Mus musculus [14] = assay: Effect on motor coordination in CD1 albino mouse assessed as number of falls form rotarod at 3 mg/kg, po administered 60 mins before test measured for 30 seconds after 30 mins of drug infusion by rotarod test; type: functional; summary of the method: as §5
Mus musculus [15] = assay: Effect on ethanol-induced sleeping time in CD1 albino mouse assessed as increase in duration of loss of righting reflex at 3 mg/kg, po preincubated 30 mins before ethanol challenge; type: functional, organism-based; set-up: dose 3 mg/kg
Mus musculus [16] = assay: Effect on ethanol-induced sleeping time in CD1 albino mouse assessed as increase in duration of loss of righting reflex at 10 mg/kg, po preincubated 30 mins before ethanol challenge; type: functional, organism-based; set-up: dose 10 mg/kg
Mus musculus [17] = assay: Effect on spontaneous motility in CD1 albino mouse assessed as number of movement on plane board at 3 mg/kg, po after 30 mins by hole-board test; type: functional; summary of the method: as §3
Mus musculus [18] = assay: Anxiolytic activity in CD1 albino mouse at 30 mg/kg, po after 30 mins by light/dark box test in presence of flumazenil; type: functional, organism-based; set-up: dose 30 mg/kg
Summary of the method: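 Light/dark box in male CD-1 mice. Test substance given po in 1% CMC 30 min before the test, with flumazenil 100 mg/kg ip (saline) co-treatment. Transfers between compartments and time in the lit side recorded. Mean ± SEM of 15-20 mice.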

Mus musculus [19] = assay: Effect on learning and memory process in CD1 albino mouse assessed as decrease in retention latency at 10 mg/kg, po after 24 hrs by passive avoidance test; type: functional, organism-based; set-up: dose 10 mg/kg; summary of the method: as §4
Mus musculus [20] = assay: Anxiolytic activity in CD1 albino mouse at 30 mg/kg, po after 30 mins by light/dark box test; type: functional, organism-based; set-up: dose 30 mg/kg; summary of the method: as §2
Mus musculus [21] = assay: Effect on ethanol-induced sleeping time in CD1 albino mouse assessed as increase in duration of loss of righting reflex at 30 mg/kg, po preincubated 30 mins before ethanol challenge; type: functional, organism-based; set-up: dose 30 mg/kg
Mus musculus [22] = assay: Effect on explorative capacity in CD1 albino mouse assessed as curiosity-related number of head plugging activity on hole at 30 mg/kg, po after 30 mins by hole-board test; type: functional; details: 30 mg/kg; summary of the method: as §3
Mus musculus [23] = assay: Effect on spontaneous motility in CD1 albino mouse assessed as number of movement on plane board at 100 mg/kg, po after 30 mins by hole-board test; type: functional; summary of the method: as §3
Mus musculus [24] = assay: Anticonvulsant activity against pentylenetetrazole-induced convulsions in CD1 albino mouse assessed as convulsion latency at 30 mg/kg, po preincubated for 30 mins before pentylenetetrazole challenge measured for 30 mins (RVb=599 +/- 37.6 seconds); type: functional; details: 30 mg/kg
Mus musculus [25] = assay: Effect on spontaneous motility in CD1 albino mouse assessed as number of movement on plane board at 50 mg/kg, po after 30 mins by hole-board test; type: functional; summary of the method: as §3
Mus musculus [26] = assay: Effect on explorative capacity in CD1 albino mouse assessed as curiosity-related number of head plugging activity on hole at 50 mg/kg, po after 30 mins by hole-board test; type: functional; summary of the method: as §3
Mus musculus [27] = assay: Effect on spontaneous motility in CD1 albino mouse assessed as number of movement on plane board at 30 mg/kg, po after 30 mins by hole-board test; type: functional; details: 30 mg/kg; summary of the method: as §3
Mus musculus [28] = assay: Anticonvulsant activity against pentylenetetrazole-induced shock in CD1 albino mouse assessed as shock latency at 30 mg/kg, po preincubated for 30 mins before pentylenetetrazole challenge measured for 30 mins (RVb=253.1 +/- 13 seconds); type: functional; details: 30 mg/kg
Mus musculus [29] = assay: Effect on explorative capacity in CD1 albino mouse assessed as curiosity-related number of head plugging activity on hole at 100 mg/kg, po after 30 mins by hole-board test; type: functional; summary of the method: as §3
Mus musculus [30] = assay: Effect on motor coordination in CD1 albino mouse assessed as number of falls form rotarod at 30 mg/kg, po […] measured for 30 seconds after 30 mins of drug infusion by rotarod test; type: functional; details: 30 mg/kg; summary of the method: as §5

Compound	Ki [1] [nM]	Activity (Bos taurus) [%]	other results
CC(Oc1ccc2c(c1)n1ncc(I)c1n[n+]2[O-])c1ccccc1 (racemic) [listing 1 of 2 here]	3.4		
COc1ccccc1COc1ccc2c(c1)n1ncc(I)c1n[n+]2[O-]	0.42	> 80	
[O-][n+]1nc2c(I)cnn2c2cc(OCc3ccncc3)ccc21	1.3	> 80	Activity (Mus musculus [2]): inactive; Activity (Mus musculus [3]): 299 s; Activity (Mus musculus [4]): inactive; Activity (Mus musculus [5]): 85.1; Activity (Mus musculus [6]): Active; Activity (Mus musculus [7]): 35.5; Activity (Mus musculus [8]): 610.9 s; Activity (Mus musculus [9]): 565.8 s; Activity (Mus musculus [10]): Active; Activity (Mus musculus [11]): 183 s; Activity (Mus musculus [12]): 2.3; Activity (Mus musculus [13]): 36.9; Activity (Mus musculus [14]): 1.4; Activity (Mus musculus [15]): inactive; Activity (Mus musculus [16]): inactive; Activity (Mus musculus [17]): 93.9
[O-][n+]1nc2c(Br)cnn2c2cc(-c3ccccc3)ccc21	802	> 80	
Ic1cnn2c1nnc1ccc(OCc3ccccc3)cc12	1	> 80	
Cc1ccc2c(c1)n1ncc(C(=O)OCc3cccs3)c1n[n+]2[O-]	1.41	> 80	
[O-][n+]1nc2c(Cl)cnn2c2cc(-c3ccccc3)ccc21		45	
CCOC(=O)c1cnn2c1n[n+]([O-])c1ccc(OCc3ccccc3)cc12	2.1	> 80	
[O-][n+]1nc2c(I)cnn2c2cc(OCc3ccc(Cl)cc3)ccc21	11	> 80	
O=C(OCc1cccs1)c1cnn2c1n[n+]([O-])c1ccc(Oc3ccccc3)cc12	0.7	> 80	
[O-][n+]1nc2c(I)cnn2c2cc(/C=C/c3ccccc3)ccc21	2000	> 80	
[O-][n+]1nc2c(I)cnn2c2cc(OCc3ccco3)ccc21	0.8	> 80	
[O-][n+]1nc2ccnn2c2cc(-c3ccccc3)ccc21		10	
[O-][n+]1nc2ccnn2c2cc(OCc3ccccc3)ccc21	116	> 80	
O=C(OCc1cccs1)c1cnn2c1n[n+]([O-])c1ccc(C(F)(F)F)cc12	10	> 80	
[O-][n+]1nc2c(I)cnn2c2cc(OCCc3ccccc3)ccc21	43	> 80	
[O-][n+]1nc2c(I)cnn2c2cc(Oc3ccc4ccccc4c3)ccc21	94	> 80	
CCOc1cnn2c1n[n+]([O-])c1ccc(C(=O)OCc3ccccc3OC)cc12	0.31	> 80	
CCOC(=O)c1cnn2c1n[n+]([O-])c1ccc(-c3ccccc3)cc12		40	
CC(Oc1ccc2c(c1)n1ncc(I)c1n[n+]2[O-])c1ccccc1 (single isomer, unassigned; (-))		> 80	Activity (Mus musculus [4]): Active; Activity (Mus musculus [18]): inactive; Activity (Mus musculus [19]): Active; Activity (Mus musculus [16]): inactive; Activity (Mus musculus [20]): Active; Activity (Mus musculus [21]): inactive

Compound	Ki [1] [nM]	Activity (Bos taurus) [%]	other results
COc1ccccc1COC(=O)c1ccc2c(c1)n1ncc(C)c1n[n+]2[O-]	2.3	> 80	
CC(Oc1ccc2c(c1)n1ncc(I)c1n[n+]2[O-])c1ccccc1 (racemic) [listing 2 of 2 here]		> 80	
COc1ccccc1COC(=O)c1cnn2c1n[n+]([O-])c1ccc(Oc3ccccc3)cc12	1.75	> 80	
[O-][n+]1nc2c(I)cnn2c2cc(OCc3cccs3)ccc21	1.2	> 80	
CC(COc1ccc2c(c1)n1ncc(I)c1n[n+]2[O-])c1ccccc1 (racemic)	160	> 80	
CCOc1ccc2c(c1)n1ncc(C(=O)OCc3cccs3)c1n[n+]2[O-]	0.85	> 80	
COc1ccc(COc2ccc3c(c2)n2ncc(I)c2n[n+]3[O-])cc1	4.5	> 80	
[O-][n+]1nc2c(I)cnn2c2cc(OC3CCCCC3)ccc21	188	> 80	
CC(Cc1ccccc1)Oc1ccc2c(c1)n1ncc(I)c1n[n+]2[O-] (racemic)	103	> 80	
COc1ccccc1COC(=O)c1ccc2c(c1)n1ncc(C(F)(F)F)c1n[n+]2[O-]	5.8	> 80	
[O-][n+]1nc2c(I)cnn2c2cc(OCc3ccccc3OC(F)(F)F)ccc21	6.6	> 80	
COc1ccccc1COC(=O)c1ccc2c(c1)n1ncc(Cl)c1n[n+]2[O-]	1	> 80	
CC(Oc1ccc2c(c1)n1ncc(I)c1n[n+]2[O-])c1ccccc1 (stereo in doubt; (+)-16)	605		Activity (Mus musculus [3]; 10 mg/kg): 543.7 s; Activity (Mus musculus [22]): 31.9; Activity (Mus musculus [23]): 80; Activity (Mus musculus [5]; 10 mg/kg): 55.5; Activity (Mus musculus [8]; 10 mg/kg): 733.5 s; Activity (Mus musculus [24]): 607.7 s; Activity (Mus musculus [25]): 62.9; Activity (Mus musculus [26]): 39.3; Activity (Mus musculus [27]): 59.7; Activity (Mus musculus [28]): 345.3 s; Activity (Mus musculus [12]; 10 mg/kg): 2.5; Activity (Mus musculus [13]; 10 mg/kg): 25.1; Activity (Mus musculus [29]): 30.4; Activity (Mus musculus [30]): 1.3
CCCCCCCCOc1ccc2c(c1)n1ncc(I)c1n[n+]2[O-]	1620	> 80	
[O-][n+]1nc2c(I)cnn2c2cc(-c3ccccc3)ccc21	966	> 80	
[O-][n+]1nc2c(-c3ccsc3)cnn2c2cc(Oc3ccccc3)ccc21	68	> 80	
CCOC(=O)c1cnn2c1n[n+]([O-])c1ccc(Oc3ccccc3)cc12	12	> 80	
[O-][n+]1nc2c(I)cnn2c2cc(CCc3ccccc3)ccc21	464	> 80	
[O-][n+]1nc2c(Cl)cnn2c2cc(Oc3ccccc3)ccc21	43	> 80	
